In ChEMBL document CHEMBL1131800, “Novel carbonic anhydrase isozymes I, II and IV activators incorporating sulfonyl-histamino moieties” (Bioorg Med Chem Lett, 1999):

What was measured:
[1] = target: T1, Carbonic anhydrase 4 (Bos taurus) (UniProt Q95323); test: In vitro […] activity against bovine carbonic anhydrase IV (bCA IV) purified from lung microsomes.
T1 sequence (whole entry): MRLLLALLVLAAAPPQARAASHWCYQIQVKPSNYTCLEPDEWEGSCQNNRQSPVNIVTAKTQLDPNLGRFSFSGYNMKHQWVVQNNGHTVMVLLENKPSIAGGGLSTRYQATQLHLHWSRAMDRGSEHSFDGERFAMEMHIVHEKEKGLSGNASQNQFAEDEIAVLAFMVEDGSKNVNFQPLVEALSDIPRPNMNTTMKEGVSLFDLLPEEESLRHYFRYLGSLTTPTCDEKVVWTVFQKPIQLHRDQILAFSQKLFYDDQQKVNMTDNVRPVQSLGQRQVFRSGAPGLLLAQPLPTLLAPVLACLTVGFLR
Procedure, shortened: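 Bovine lung microsomal CA IV (31 nM) was preincubated 10 min at room temperature with activator, then assayed by the esterase method. 4-Nitrophenolate formation was measured at pH 7.40 (ε 18,400 M-1·cm-1), minus the uncatalysed rate. Activator came from a 1 mM aqueous stock diluted to 0.1 nM. Ka is the mean of ≥3 runs.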

[2] = target: Carbonic anhydrase 1 (Homo sapiens) (UniProt P00915); test: In vitro binding affinity against human carbonic anhydrase I (hCA-I human cloned isozyme).
Sequence of Carbonic anhydrase 1 (Homo sapiens) (P00915 2-261 limits assumed): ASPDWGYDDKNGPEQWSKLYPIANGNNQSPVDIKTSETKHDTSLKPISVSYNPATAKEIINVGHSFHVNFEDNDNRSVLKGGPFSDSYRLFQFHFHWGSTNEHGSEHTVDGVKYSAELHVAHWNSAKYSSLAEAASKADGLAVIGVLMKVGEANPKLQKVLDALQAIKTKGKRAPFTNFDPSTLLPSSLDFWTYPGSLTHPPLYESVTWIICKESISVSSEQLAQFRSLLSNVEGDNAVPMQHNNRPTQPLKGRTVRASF
Procedure, shortened: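 Human cloned CA I (12 nM) preincubated 10 min at room temperature with activator, then esterase assay on 4-nitrophenyl ester hydrolysis. Read-out was 4-nitrophenolate (ε 18,400 M-1·cm-1) at pH 7.40, with nonenzymatic rate subtracted. Activator stock was 1 mM in distilled-deionized water, diluted down to 0.1 nM. Ka is the mean of ≥3 determinations.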

[3] = target: Carbonic anhydrase 2 (Homo sapiens) (UniProt P00918); test: In vitro binding affinity against human carbonic anhydrase II (hCA-II human cloned isozyme).
Procedure, shortened: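 Human cloned CA II (3.5 nM) preincubated 10 min at room temperature with activator, then esterase assay following 4-nitrophenolate formation (ε 18,400 M-1·cm-1) at pH 7.40. Nonenzymatic hydrolysis was subtracted. Activator was diluted in water from a 1 mM stock down to 0.1 nM. Activation constant Ka is the mean of at least three determinations.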

O=C(O)c1ccccc1S(=O)(=O)NCCc1c[nH]cn1 showed a Ka [1] of 0.12 µM, a Ka [2] of 0.06 µM and a Ka [3] of 1.2 µM.

For O=S(=O)(NCCc1c[nH]cn1)C(F)(F)C(F)(F)C(F)(F)C(F)(F)F, the Ka [1] was 0.05 µM, the Ka [2] was 0.01 µM and the Ka [3] was 0.9 µM.

Cc1ccc(S(=O)(=O)NCCc2c[nH]cn2)cc1 was tested, and the Ka [1] was 7 µM, the Ka [2] was 0.24 µM and the Ka [3] was 28 µM.

O=[N+]([O-])c1ccc(S(=O)(=O)NCCc2c[nH]cn2)cc1 gave a Ka [1] of 1.8 µM, a Ka [2] of 0.14 µM and a Ka [3] of 10 µM.

Work on O=S(=O)(NCCc1c[nH]cn1)c1ccc(Cl)cc1 yielded a Ka [1] of 2.5 µM, a Ka [2] of 0.1 µM and a Ka [3] of 13 µM.

For O=S(=O)(NCCc1c[nH]cn1)c1cc(Cl)cc(Cl)c1O, the Ka [1] was 0.09 µM, the Ka [2] was 0.1 µM and the Ka [3] was 7 µM.

COc1ccc(S(=O)(=O)NCCc2c[nH]cn2)cc1 showed a Ka [1] of 6.5 µM, a Ka [2] of 0.2 µM and a Ka [3] of 22 µM.

Work on O=C(NCCc1c[nH]cn1)NS(=O)(=O)c1ccc(Cl)cc1 yielded a Ka [1] of 0.01 µM, a Ka [2] of 0.003 µM and a Ka [3] of 0.08 µM.

CN(C)c1cccc2c(S(=O)(=O)NCCc3c[nH]cn3)cccc12 gave a Ka [1] of 3.2 µM, a Ka [2] of 0.28 µM and a Ka [3] of 9 µM.

For O=S(=O)(NCCc1c[nH]cn1)C(F)(F)F, the Ka [1] was 0.15 µM, the Ka [2] was 0.013 µM and the Ka [3] was 1.2 µM.

For O=C(O)c1cccc(S(=O)(=O)NCCc2c[nH]cn2)c1, the Ka [1] was 0.07 µM, the Ka [2] was 0.05 µM and the Ka [3] was 0.5 µM.

With O=S(=O)(NCCc1c[nH]cn1)c1cccs1 the Ka [1] was 1.1 µM, the Ka [2] was 0.09 µM and the Ka [3] was 5 µM.

Work on O=C(O)c1c(Br)c(Br)c(Br)c(Br)c1S(=O)(=O)NCCc1c[nH]cn1 yielded a Ka [1] of 0.1 µM, a Ka [2] of 0.05 µM and a Ka [3] of 0.3 µM.

O=S(=O)(NCCc1c[nH]cn1)c1cc(Cl)ccc1Cl showed a Ka [1] of 0.1 µM, a Ka [2] of 0.08 µM and a Ka [3] of 5 µM.

With Cc1cc(C)c(S(=O)(=O)NCCc2c[nH]cn2)c(C)c1 the Ka [1] was 5.9 µM, the Ka [2] was 0.25 µM and the Ka [3] was 35 µM.

In the case of O=C(NCCc1c[nH]cn1)NS(=O)(=O)c1ccc(F)cc1, the Ka [1] is reported as 0.02 µM, the Ka [2] is reported as 0.004 µM and the Ka [3] is reported as 0.09 µM.

In the case of O=[N+]([O-])c1ccc(S(=O)(=O)NCCc2c[nH]cn2)cc1Cl, the Ka [1] is reported as 1.4 µM, the Ka [2] is reported as 0.12 µM and the Ka [3] is reported as 6 µM.

Work on O=[N+]([O-])c1cccc(S(=O)(=O)NCCc2c[nH]cn2)c1 yielded a Ka [1] of 1.5 µM, a Ka [2] of 0.12 µM and a Ka [3] of 9 µM.

For O=[N+]([O-])c1ccccc1S(=O)(=O)NCCc1c[nH]cn1, the Ka [1] was 1.6 µM, the Ka [2] was 0.13 µM and the Ka [3] was 8 µM.

O=S(=O)(NCCc1c[nH]cn1)C(F)(F)C(F)(F)C(F)(F)C(F)(F)C(F)(F)C(F)(F)C(F)(F)C(F)(F)F showed a Ka [1] of 0.03 µM, a Ka [2] of 0.007 µM and a Ka [3] of 0.5 µM.

Compound O=S(=O)(NCCc1c[nH]cn1)C(Cl)(Cl)Cl has a Ka [1] of 3.6 µM, a Ka [2] of 0.018 µM and a Ka [3] of 13 µM.

For CC1(C)C2CCC1(CS(=O)(=O)NCCc1c[nH]cn1)C(=O)C2 (stereo unspecified), the Ka [1] was 5.4 µM, the Ka [2] was 0.17 µM and the Ka [3] was 15 µM.

Work on O=S(=O)(NCCc1c[nH]cn1)c1c(F)c(F)c(F)c(F)c1F yielded a Ka [1] of 0.04 µM, a Ka [2] of 0.006 µM and a Ka [3] of 0.1 µM.

With O=S(=O)(NCCc1c[nH]cn1)c1ccc(Br)cc1 the Ka [1] was 3 µM, the Ka [2] was 0.09 µM and the Ka [3] was 10 µM.

O=C(O)c1ccc(S(=O)(=O)NCCc2c[nH]cn2)cc1 gave a Ka [1] of 0.1 µM, a Ka [2] of 0.06 µM and a Ka [3] of 0.8 µM.

For O=S(=O)(NCCc1c[nH]cn1)c1ccccc1, the Ka [1] was 5 µM, the Ka [2] was 0.21 µM and the Ka [3] was 30 µM.

In the case of Cc1ccccc1S(=O)(=O)NC(=O)NCCc1c[nH]cn1, the Ka [1] is reported as 0.03 µM, the Ka [2] is reported as 0.006 µM and the Ka [3] is reported as 0.15 µM.

O=S(=O)(NCCc1c[nH]cn1)c1ccc(I)cc1 was tested, and the Ka [1] was 3.2 µM, the Ka [2] was 0.08 µM and the Ka [3] was 10 µM.

Compound NCCc1c[nH]cn1 has a Ka [1] of 41 µM, a Ka [2] of 2 µM and a Ka [3] of 125 µM.

Work on Cc1ccc(S(=O)(=O)NC(=O)NCCc2c[nH]cn2)cc1 yielded a Ka [1] of 0.02 µM, a Ka [2] of 0.005 µM and a Ka [3] of 0.1 µM.

For O=S(=O)(NCCc1c[nH]cn1)c1cccc2ccccc12, the Ka [1] was 3.6 µM, the Ka [2] was 0.26 µM and the Ka [3] was 10 µM.

CC(=O)Nc1ccc(S(=O)(=O)NCCc2c[nH]cn2)cc1 gave a Ka [1] of 6 µM, a Ka [2] of 0.21 µM and a Ka [3] of 20 µM.

For O=S(=O)(Cc1ccccc1)NCCc1c[nH]cn1, the Ka [1] was 5.4 µM, the Ka [2] was 0.18 µM and the Ka [3] was 34 µM.

For O=S(=O)(NCCc1c[nH]cn1)c1ccc2ccccc2c1, the Ka [1] was 3.5 µM, the Ka [2] was 0.24 µM and the Ka [3] was 9 µM.

O=S(=O)(NCCc1c[nH]cn1)c1ccc(F)cc1 gave a Ka [1] of 2.4 µM, a Ka [2] of 0.11 µM and a Ka [3] of 12 µM.

CN(C)S(=O)(=O)NCCc1c[nH]cn1 gave a Ka [1] of 5.3 µM, a Ka [2] of 0.15 µM and a Ka [3] of 13 µM.

With Nc1ccc(S(=O)(=O)NCCc2c[nH]cn2)cc1 the Ka [1] was 4.1 µM, the Ka [2] was 0.13 µM and the Ka [3] was 14 µM.
